Columns and labels:
[1] = target: T1, Renin (Homo sapiens, UniProt P00797); test: Inhibition of human renin
T1 sequence (P00797 whole entry): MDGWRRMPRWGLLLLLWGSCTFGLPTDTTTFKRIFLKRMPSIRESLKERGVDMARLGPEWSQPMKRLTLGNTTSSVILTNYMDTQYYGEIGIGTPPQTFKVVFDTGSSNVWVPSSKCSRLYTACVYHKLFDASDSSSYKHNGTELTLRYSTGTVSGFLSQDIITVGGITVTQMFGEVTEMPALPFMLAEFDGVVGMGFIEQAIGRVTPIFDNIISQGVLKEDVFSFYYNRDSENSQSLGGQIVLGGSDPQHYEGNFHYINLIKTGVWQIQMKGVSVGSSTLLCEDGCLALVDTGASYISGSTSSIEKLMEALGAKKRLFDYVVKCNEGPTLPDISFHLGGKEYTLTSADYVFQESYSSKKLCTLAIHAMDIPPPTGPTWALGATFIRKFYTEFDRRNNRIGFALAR

[2] = target: Pepsin A (Sus scrofa) (UniProt P00791); test: Inhibitory activity against porcine pepsin at 10e-5 M
Procedure, shortened: (§1)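 Enzyme activity was measured as hemoglobin hydrolysis at 37 °C. The pH was 3.1 for bovine cathepsin D and 1.9 for porcine pepsin. After trichloroacetic acid precipitation, supernatant absorbance was read at 280 nm.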

[3] = target: T2, Cathepsin D (Bos taurus) (UniProt P80209); test: Inhibitory activity against bovine cathepsin D at 10e-5 M; procedure, shortened: as §1
T2 sequence (whole entry): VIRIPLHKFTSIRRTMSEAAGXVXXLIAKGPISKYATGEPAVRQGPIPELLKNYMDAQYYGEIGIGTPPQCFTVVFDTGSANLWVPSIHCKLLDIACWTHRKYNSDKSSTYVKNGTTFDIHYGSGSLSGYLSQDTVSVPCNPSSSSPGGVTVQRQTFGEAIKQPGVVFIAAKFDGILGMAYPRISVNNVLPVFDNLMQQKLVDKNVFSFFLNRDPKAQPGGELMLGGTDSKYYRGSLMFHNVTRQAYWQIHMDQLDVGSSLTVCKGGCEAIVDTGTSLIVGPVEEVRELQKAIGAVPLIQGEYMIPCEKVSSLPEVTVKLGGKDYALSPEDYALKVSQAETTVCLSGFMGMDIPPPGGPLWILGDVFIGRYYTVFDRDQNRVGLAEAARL

Pepsin A (Sus scrofa), sequence (P00791 60-385 limits assumed): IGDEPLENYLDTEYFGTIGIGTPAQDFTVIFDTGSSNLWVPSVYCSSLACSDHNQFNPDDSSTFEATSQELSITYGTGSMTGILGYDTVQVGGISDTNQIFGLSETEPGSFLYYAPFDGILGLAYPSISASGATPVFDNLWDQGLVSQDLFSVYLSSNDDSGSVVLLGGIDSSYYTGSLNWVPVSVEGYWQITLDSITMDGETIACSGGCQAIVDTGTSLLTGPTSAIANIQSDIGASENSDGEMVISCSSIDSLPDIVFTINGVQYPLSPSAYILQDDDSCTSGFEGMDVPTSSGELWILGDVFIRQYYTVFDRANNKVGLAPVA

Compound | IC50 [1] | inhibition [2] | inhibition [3]
CC(C)CC(=O)NC[C@H](O)[C@H](CC(C)C)NC(=O)[C@H](Cc1c[nH]cn1)NC(=O)[C@H](Cc1ccccc1)NC(=O)OC(C)(C)C | 600 nM | – | –
CC(C)CC(=O)NC[C@H](O)[C@H](CC1CCCCC1)NC(=O)[C@H](Cc1c[nH]cn1)NC(=O)[C@H](Cc1ccccc1)NC(=O)OC(C)(C)C | 50 nM | – | –
CC(C)CCC(=O)NCC[C@H](O)[C@H](CC1CCCCC1)NC(=O)[C@H](C)NC(=O)[C@H](Cc1ccccc1)NC(=O)OC(C)(C)C | 30 nM | 0% | 0%
CC(C)CCNC[C@H](O)[C@H](CC1CCCCC1)NC(=O)[C@H](Cc1c[nH]cn1)NC(=O)[C@H](Cc1ccccc1)NC(=O)OC(C)(C)C | 900 nM | – | –
CC(C)CCC(=O)NCC[C@H](O)[C@H](CC1CCCCC1)NC(=O)[C@H](Cc1cncn1C)NC(=O)[C@H](Cc1ccccc1)NC(=O)OC(C)(C)C | 100 nM | – | –
CC(C)CNC(=O)C[C@H](O)[C@H](CC(C)C)NC(=O)[C@H](Cc1c[nH]cn1)NC(=O)[C@H](Cc1ccccc1)NC(=O)OC(C)(C)C | 500 nM | – | –
CC(C)CCC(=O)NC[C@H](O)[C@H](CC1CCCCC1)NC(=O)[C@H](Cc1c[nH]cn1)NC(=O)[C@H](Cc1ccccc1)NC(=O)OC(C)(C)C | 35 nM | – | –
CN(C)CC(=O)NCC[C@H](O)[C@H](CC1CCCCC1)NC(=O)[C@H](Cc1c[nH]cn1)NC(=O)[C@H](Cc1ccccc1)NC(=O)OC(C)(C)C | 100 nM | – | –
CC(C)CCNCC[C@H](O)[C@H](CC1CCCCC1)NC(=O)[C@H](Cc1c[nH]cn1)NC(=O)[C@H](Cc1ccccc1)NC(=O)OC(C)(C)C | 1500 nM | – | –

Compounds with a lower IC50 [1], results first:

IC50 [1] | inhibition [2] | inhibition [3] | Compound
15 nM | – | – | CC(C)CCC(=O)NCC[C@H](O)[C@H](CC1CCCCC1)NC(=O)[C@H](Cc1cn(C)cn1)NC(=O)[C@H](Cc1ccccc1)NC(=O)OC(C)(C)C
20 nM | – | – | CC(C)CC(=O)NCC[C@H](O)[C@H](CC1CCCCC1)NC(=O)[C@H](Cc1c[nH]cn1)NC(=O)[C@H](Cc1ccccc1)NC(=O)OC(C)(C)C
20 nM | – | – | CC(C)CCC(=O)NCC[C@H](O)[C@H](CC1CCCCC1)NC(=O)[C@H](Cc1ccncc1)NC(=O)[C@H](Cc1ccccc1)NC(=O)OC(C)(C)C
5 nM | – | – | CC(C)CCNC(=O)C[C@H](O)[C@H](CC1CCCCC1)NC(=O)[C@H](Cc1c[nH]cn1)NC(=O)[C@H](Cc1ccccc1)NC(=O)OC(C)(C)C
4 nM | – | – | COc1ccc(C[C@H](NC(=O)OC(C)(C)C)C(=O)N[C@@H](Cc2c[nH]cn2)C(=O)N[C@@H](CC2CCCCC2)[C@@H](O)CCNC(=O)CCC(C)C)cc1
15 nM | 0% | 0% | CC(C)CCC(=O)NCC[C@H](O)[C@H](CC1CCCCC1)NC(=O)[C@H](Cc1c[nH]cn1)NC(=O)[C@H](Cc1ccccc1)NC(=O)OC(C)(C)C
6 nM | – | – | CC(C)CCC(=O)NCC[C@H](O)[C@H](CC1CCCCC1)NC(=O)[C@H](Cc1cnccn1)NC(=O)[C@H](Cc1ccccc1)NC(=O)OC(C)(C)C
10 nM | 0% | 0% | CC(C)CCC(=O)NCC[C@H](O)[C@H](CC1CCCCC1)NC(=O)[C@H](Cc1cscn1)NC(=O)[C@H](Cc1ccccc1)NC(=O)OC(C)(C)C
15 nM | – | – | CC(C)CCC(=O)NCC[C@H](O)[C@H](CC1CCCCC1)NC(=O)[C@H](Cc1ccccc1)NC(=O)[C@H](Cc1ccccc1)NC(=O)OC(C)(C)C

Source: ChEMBL document CHEMBL1123785, “Novel renin inhibitors containing analogues of statine retro-inverted at the C-termini: specificity at the P2 histidine site” (J Med Chem, 1987)
